According to ChEMBL document CHEMBL4339200, “Structure-based Discovery of Phenyl (3-Phenylpyrrolidin-3-yl)sulfones as Selective, Orally Active RORγt Inverse Agonists” (ACS Med Chem Lett, 2019):
Calls of active or inactive are those of the source. The calls are words filed in the database; no cut-off is given here.

What was measured:
[1] = test system: Mus musculus; experiment: Inhibition of IL2/IL23-induced IL17F production in C57BL/6 mouse at 5 mg/kg, po bid treated 30 mins prior to 24 hrs IL2 challenge followed by IL2/IL23 addition at 0,7 and 23 hrs measured after 7 hrs post last IL2/IL23 challenge relative to control; assay type: functional; conditions: C57BL/6, po
Summary of the method: (§1)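 Naive mice were challenged three times with IL-2 plus IL-23 (first at 0 and 7 h) and dosed orally bid at 5, 15 or 50 mg/kg. Serum cytokines were measured 7 h after the final IL-2/IL-23 administration. An anti-IL-23 antibody served as positive control.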

[2] = target: Cytochrome P450 2C9 (Homo sapiens, UniProt P11712); experiment: Inhibition of CYP2C9 (unknown origin); assay type: ADME
Chain of Cytochrome P450 2C9 (P11712 whole entry): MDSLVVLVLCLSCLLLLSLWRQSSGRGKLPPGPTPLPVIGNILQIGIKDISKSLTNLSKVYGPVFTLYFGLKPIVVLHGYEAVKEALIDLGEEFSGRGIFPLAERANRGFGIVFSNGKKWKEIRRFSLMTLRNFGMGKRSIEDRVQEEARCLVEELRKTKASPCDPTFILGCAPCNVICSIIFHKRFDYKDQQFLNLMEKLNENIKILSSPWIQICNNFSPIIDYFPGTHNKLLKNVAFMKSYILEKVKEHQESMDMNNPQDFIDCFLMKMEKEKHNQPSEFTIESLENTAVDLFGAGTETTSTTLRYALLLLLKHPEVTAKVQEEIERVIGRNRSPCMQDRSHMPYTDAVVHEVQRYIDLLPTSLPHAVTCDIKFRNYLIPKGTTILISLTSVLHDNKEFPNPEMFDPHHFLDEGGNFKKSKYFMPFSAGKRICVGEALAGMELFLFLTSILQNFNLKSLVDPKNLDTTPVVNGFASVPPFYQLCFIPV

[3] = target: T1, Nuclear receptor subfamily 1 group I member 2 (Homo sapiens, UniProt O75469); experiment: Transactivation of PXR in human HepG2 cells; assay type: ADME, cell-based
T1 sequence (O75469 whole entry): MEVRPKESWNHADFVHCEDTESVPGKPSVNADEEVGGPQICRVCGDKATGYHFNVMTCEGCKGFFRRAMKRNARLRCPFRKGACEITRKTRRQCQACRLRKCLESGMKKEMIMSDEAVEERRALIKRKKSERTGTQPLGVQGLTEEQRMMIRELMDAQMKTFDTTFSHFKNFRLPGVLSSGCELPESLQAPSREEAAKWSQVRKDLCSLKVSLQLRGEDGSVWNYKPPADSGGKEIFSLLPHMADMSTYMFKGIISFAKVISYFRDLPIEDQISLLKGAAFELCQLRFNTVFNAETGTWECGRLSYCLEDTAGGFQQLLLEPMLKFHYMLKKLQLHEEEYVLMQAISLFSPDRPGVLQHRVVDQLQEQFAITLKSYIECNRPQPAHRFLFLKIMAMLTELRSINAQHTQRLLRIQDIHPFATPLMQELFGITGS

[4] = test system: Mus musculus; experiment: Inhibition of IL2/IL23-induced GM-CSF production in po bid dosed C57BL/6 mouse treated 30 mins prior to 24 hrs IL2 challenge followed by IL2/IL23 addition at 0,7 and 23 hrs measured after 7 hrs post last IL2/IL23 challenge; assay type: functional, organism-based; summary of the method: as §1
[5] = Volume of distribution at steady state in Balb/c mouse at 2 mg/kg, iv; assay type: ADME, organism-based; conditions: in vivo, read-out: Vdss
Summary of the method: (§2)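 Balb/c mice given a single intravenous dose of 2 mg/kg or an oral dose of 10 mg/kg. Plasma exposure was followed to derive Cmax, Tmax, AUC, t1/2, clearance, Vss and oral bioavailability (F).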

[6] = target: T2, Nuclear receptor ROR-beta (Homo sapiens) (UniProt Q92753); experiment: Agonist activity at GAL4-fused RORbeta LBD (200 to 559 residues) (unknown origin) expressed in human Jurkat cells measured after 18 hrs by native IL17 promoter driven steady-glo luciferase assay; assay type: cell-based
T2 sequence (whole entry): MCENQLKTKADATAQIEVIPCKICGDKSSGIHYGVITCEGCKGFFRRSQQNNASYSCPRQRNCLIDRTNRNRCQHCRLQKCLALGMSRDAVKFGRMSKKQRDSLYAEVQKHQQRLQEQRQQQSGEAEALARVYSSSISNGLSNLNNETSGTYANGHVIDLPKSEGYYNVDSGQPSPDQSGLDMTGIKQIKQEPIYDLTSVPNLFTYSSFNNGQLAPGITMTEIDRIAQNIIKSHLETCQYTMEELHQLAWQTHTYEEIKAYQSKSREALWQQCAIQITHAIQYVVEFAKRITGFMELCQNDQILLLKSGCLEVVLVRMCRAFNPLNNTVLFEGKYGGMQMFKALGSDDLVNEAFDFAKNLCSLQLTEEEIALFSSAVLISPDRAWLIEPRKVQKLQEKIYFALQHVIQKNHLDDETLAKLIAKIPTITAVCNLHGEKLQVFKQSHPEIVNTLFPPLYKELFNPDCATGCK

[7] = test system: Mus musculus; experiment: Protection against IL23-induced acanthosis C57BL/6 mouse model of psoriasis assessed as reduction in ear swelling at 10 to 50 mg/kg, po bid for 10 days treated 2 hrs prior to IL23 challenge every other day for 10 days measured on day 11; assay type: functional, organism-based
[8] = test system: Mus musculus; experiment: Inhibition of IL2/IL23-induced IL17F production in po bid dosed C57BL/6 mouse treated 30 mins prior to 24 hrs IL2 challenge followed by IL2/IL23 addition at 0,7 and 23 hrs measured after 7 hrs post last IL2/IL23 challenge; assay type: functional, organism-based; summary of the method: as §1
[9] = Stability in mouse liver microsomes assessed as parent compound remaining after 10 mins; assay type: ADME, Microsome; conditions: read-out: Stability
Summary of the method: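 Rough stability screen: compound incubated with mouse liver microsomes for 10 min, reported as percentage of parent remaining.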

[10] = Permeability in human Caco2 cells; assay type: ADME, cell-based; conditions: Caco-2, read-out: permeability
Summary of the method: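 Caco-2 monolayer permeability, reported as permeation coefficient in nm/s; an efflux ratio was also determined.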

[11] = target: T3, Oxysterols receptor LXR-beta (Homo sapiens, UniProt P55055); experiment: Agonist activity at LXRbeta (unknown origin) expressed in African green monkey CV1 cells; assay type: cell-based
T3 sequence (P55055 whole entry): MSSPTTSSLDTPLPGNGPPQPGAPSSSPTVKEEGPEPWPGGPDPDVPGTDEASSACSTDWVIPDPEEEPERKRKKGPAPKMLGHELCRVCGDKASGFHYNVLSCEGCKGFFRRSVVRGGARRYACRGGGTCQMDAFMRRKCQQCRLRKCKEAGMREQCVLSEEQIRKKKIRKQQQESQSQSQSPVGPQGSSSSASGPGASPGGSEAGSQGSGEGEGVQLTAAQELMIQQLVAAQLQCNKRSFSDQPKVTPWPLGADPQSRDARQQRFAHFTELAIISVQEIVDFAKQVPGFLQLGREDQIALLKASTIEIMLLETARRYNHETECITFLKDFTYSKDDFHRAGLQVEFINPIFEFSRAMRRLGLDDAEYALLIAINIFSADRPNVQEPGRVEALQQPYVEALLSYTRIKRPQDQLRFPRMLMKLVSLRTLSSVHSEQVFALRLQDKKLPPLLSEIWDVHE

[12] = Cmax in Balb/c mouse at 10 mg/kg, po; assay type: ADME, organism-based; parameters: dose 10 mg/kg, route oral; conditions: in vivo; summary of the method: as §2
[13] = target: T4, Cytochrome P450 2C8 (Homo sapiens, UniProt P10632); experiment: Inhibition of CYP2C8 (unknown origin); assay type: ADME
T4 sequence (P10632 whole entry): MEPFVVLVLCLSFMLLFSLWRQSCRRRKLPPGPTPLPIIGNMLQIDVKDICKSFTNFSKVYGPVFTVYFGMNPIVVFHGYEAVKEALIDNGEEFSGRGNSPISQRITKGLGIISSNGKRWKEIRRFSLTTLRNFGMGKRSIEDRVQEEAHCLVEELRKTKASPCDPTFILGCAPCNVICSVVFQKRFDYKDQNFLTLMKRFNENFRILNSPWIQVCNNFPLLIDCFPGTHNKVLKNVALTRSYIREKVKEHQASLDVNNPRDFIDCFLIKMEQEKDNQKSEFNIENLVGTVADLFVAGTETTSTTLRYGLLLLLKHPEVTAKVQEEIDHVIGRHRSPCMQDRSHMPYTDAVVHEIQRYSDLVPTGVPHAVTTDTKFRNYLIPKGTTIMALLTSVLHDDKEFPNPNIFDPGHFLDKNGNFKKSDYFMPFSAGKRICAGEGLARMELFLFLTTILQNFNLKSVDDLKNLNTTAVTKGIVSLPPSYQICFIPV

## O=C(O)[C@H]1CC[C@H](C(=O)N2CC[C@](c3ccc(C(F)(C(F)(F)F)C(F)(F)F)cc3)(S(=O)(=O)c3ccc(F)cc3)C2)CC1
[1]
  inhibition in vivo at 5 mg/kg: 47%
[2]
  IC50: > 20 µM
[3]
  EC50: > 50 µM
[4]
  inhibition: Dose-dependent effect
[5]
  Vd: 3.4 L/kg
[6]
  Activity: inactive
[7]
  Activity: Active
[8]
  inhibition: Dose-dependent effect
[9]
  remaining at 10 min: 86%
[10]
  Papp: 12 ×10⁻⁶ cm/s
[11]
  EC50: > 7.5 µM
[12]
  Cmax: 6.6 µM
[13]
  IC50: 0.68 µM
